{
  "source": "paper PMC8176898",
  "about": "(Journal of the American Chemical Society, 2021)",
  "molecules": {"B1": {"name": "Mint2-PARM F520A (domain or fragment, human, UniProt Q99767 364-570, looked up)", "chain": "EDLIDGIIFAANYLGSTQLLSERNPSKNIRMMQAQEAVSRVKRMQKAAKIKKKANSEGDAQTLTEVDLFISTQRIKVLNADTQETMMDHALRTISYIADIGNIVVLMARRRMPRSASQDCIETTPGAQEGKKQYKMICHVFESEDAQLIAQSIGQAASVAYQEFLRANGINPEDLSQKEYSDIINTQEMYNDDLIHFSNSENCKELQ"}, "B2": {"name": "semisynthetic Mint2-pPARMSS D462δ (domain or fragment, human, UniProt Q99767 364-570, looked up)", "chain": "B1 chain with R92K, C120A, C138A, A157F, C203A", "modifications": "backbone amide-to-ester at D462 (α-hydroxy acid, D462δ)"}, "B3": {"name": "semisynthetic Mint2-pPARMSS S458σ (domain or fragment, human, UniProt Q99767 364-570, looked up)", "chain": "B1 chain with R92K, C120A, C138A, A157F, C203A", "modifications": "backbone amide-to-ester at S458 (α-hydroxy acid, S458σ)"}, "B4": {"name": "Mint2-PARM L454A (domain or fragment, human, UniProt Q99767 364-570, looked up)", "chain": "B1 chain with L91A, A157F"}, "B5": {"name": "human Mint2-PARM Y459A/F520A (hMint2^Y459A/F520A) (domain or fragment, UniProt Q99767 364-570, looked up)", "chain": "B1 chain with Y96A"}, "B6": {"name": "TAMRA-APP_(C-term) probe, (TAMRA)-NNG-QNGYENPTYKFFEQMQN (peptide)", "peptide": "{TAMRA}-NNGQNGYENPTYKFFEQMQN"}, "B7": {"name": "Mint2-PARM Y459A (domain or fragment, human, UniProt Q99767 364-570, looked up)", "chain": "B1 chain with Y96A, A157F"}},
  "key": {"[1]": {"tested_on": "Aβ42 levels, primary cortical neurons (APPswe/PS1ΔE9)", "experiment": "Aβ42 ELISA of conditioned medium of APPswe/PS1ΔE9 neurons", "type": "cell-based, mouse", "conditions": "24 h incubation"}, "[2]": {"tested_on": "primary cortical neurons (APPswe/PS1ΔE9)", "experiment": "LDH release", "conditions": "after 24 h of treatment, TAT-14 10 μM; same conditioned medium as ELISA"}, "[3]": {"experiment": "In vitro human plasma stability", "type": "in vitro ADME", "summary_of_the_method": "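Test peptides incubated in human plasma at 37 °C for up to 24 h. At various time points, peptide was extracted and quantified by UPLC. A buffer-only control was run alongside. Mean ± SEM, n = 3.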"}, "[4]": {"experiment": "In vitro hepatic clearance, mouse liver microsomes", "type": "in vitro ADME"}, "primary neurons": {"tested_on": "primary neurons", "experiment": "Neuronal cell viability", "conditions": "colorimetric readout of metabolic activity"}, "[5]": {"molecular_target": "B6", "experiment": "fluorescence polarisation"}, "[6]": {"molecular_target": "T1, human Mint2-PTB-ARM (Mint2-PARM), PARMHis6, residues 364-570 (human, UniProt Q99767 364-570)", "T1 sequence (looked up)": "B1 chain with A157F", "experiment": "fluorescence polarisation"}, "Mint2-PARM D462A": {"molecular_target": "T2, Mint2-PARM D462A (human, UniProt Q99767 364-570, D462A)", "T2 sequence (looked up)": "B1 chain with D99A, A157F", "experiment": "fluorescence polarisation"}},
  "note": "Substitutions are numbered along the chain they refer to. Names may count otherwise. Ends that are not written are not given here.",
  "data": [
    {"molecule": "C[C@H](NC(=O)Cc1cc(F)cc(F)c1)C(=O)NC(C(=O)OC(C)(C)C)c1ccccc1", "note": "(stereo partly drawn) [DAPT, N-[N-(3,5-difluorophenacetyl)-l-alanyl]-s-phenyl-glycine tert-butyl ester, reference compound]", "values": [
      {"measurement": "reduction of Aβ42 levels (positive control)", "setting": "[1]; concentration not given", "value": 47, "unit": "%"},
      {"measurement": "LDH release relative to vehicle control (in words)", "setting": "[2]", "value": "low LDH levels"}
    ]},
    {"molecule": "NGYENPTYKFFE [APPWT peptide]", "values": [
      {"measurement": "half-life (T1/2) in human plasma", "setting": "[3]; 37 °C, up to 24 h, UPLC read-out, n = 3", "value": "< 30", "unit": "min"},
      {"measurement": "half-life", "setting": "[3]; human", "value": 26, "unit": "min"},
      {"measurement": "microsomal CLint", "setting": "[4]", "value": "15.4 ± 2.5", "unit": "µL/min/mg"}
    ]},
    {"molecule": "cyclo(DLATEPAK(Dap)-14 (bicyclic or more) [MiniAp4-14]", "values": [
      {"measurement": "reduction of Aβ42 levels relative to vehicle control", "setting": "[1]; 10 μM, vehicle 0.25% DMSO", "value": "did not affect Aβ42 production"},
      {"measurement": "adverse effect on cell viability over the concentration curve (in words)", "setting": "primary neurons", "value": "no toxicity"}
    ]},
    {"molecule": "B1", "values": [
      {"measurement": "fold reduction in affinity relative to Mint2-PARM^WT", "setting": "[5]", "value": 45, "unit": "fold"}
    ]},
    {"molecule": "B2", "values": [
      {"measurement": "fold reduction in affinity relative to wild type", "setting": "[5]", "value": 25, "unit": "fold"}
    ]},
    {"molecule": "B3", "values": [
      {"measurement": "fold reduction in affinity relative to wild type", "setting": "[5]", "value": 14, "unit": "fold"}
    ]},
    {"molecule": "B4", "values": [
      {"measurement": "fold reduction in affinity relative to Mint2-PARM^WT", "setting": "[5]", "value": "> 10", "unit": "fold"}
    ]},
    {"molecule": "B5", "values": [
      {"measurement": "fold decrease in affinity relative to wild-type Mint2-PARM", "setting": "[5]", "value": 72, "unit": "fold"}
    ]},
    {"molecule": "B6", "values": [
      {"measurement": "binding result", "setting": "[6]", "value": "binds"},
      {"measurement": "binding result", "setting": "Mint2-PARM D462A", "value": "binds"}
    ]},
    {"molecule": "B7", "values": [
      {"measurement": "fold reduction in affinity relative to Mint2-PARM^WT", "setting": "[5]", "value": "> 10", "unit": "fold"}
    ]},
    {"molecule": "NGYENPTYKFFE", "note": "[APPWT peptide (NGYENPTYKFFE; residues 755-766)]", "values": [
      {"measurement": "Ki", "setting": "[6]", "value": "4 ± 0.2", "unit": "µM"}
    ]},
    {"molecule": "NGYENPTWKFFE (peptide, UniProt P05067 755-766, looked up)", "note": "[APPWT peptide Y762W]", "values": [
      {"measurement": "binding result", "setting": "[6]", "value": "binds"}
    ]},
    {"molecule": "NGYENPTYKFAE (peptide, UniProt P05067 755-766, looked up)", "note": "[APPWT peptide F765A]", "values": [
      {"measurement": "fold decrease in affinity relative to the APPWT peptide", "setting": "[6]", "value": 18, "unit": "fold"}
    ]},
    {"molecule": "NGYENPTYKWFE (peptide, UniProt P05067 755-766, looked up)", "note": "[APPWT peptide F764W]", "values": [
      {"measurement": "binding result", "setting": "[6]", "value": "binds"}
    ]},
    {"molecule": "NGYENPTYKAFE (peptide, UniProt P05067 755-766, looked up)", "note": "[APPWT peptide F764A]", "values": [
      {"measurement": "fold decrease in affinity relative to the APPWT peptide", "setting": "[6]", "value": 14, "unit": "fold"}
    ]},
    {"molecule": "NGAENPTYKFFE (peptide, UniProt P05067 755-766, looked up)", "note": "[APPWT peptide Y757A]", "values": [
      {"measurement": "fold decrease in affinity relative to the APPWT peptide", "setting": "[6]", "value": 76, "unit": "fold"}
    ]},
    {"molecule": "NGYENPTYKFWE (peptide, UniProt P05067 755-766, looked up)", "note": "[APPWT peptide F765W]", "values": [
      {"measurement": "binding result", "setting": "[6]", "value": "binds"}
    ]},
    {"molecule": "NGYEQPTYKFFE (peptide, UniProt P05067 755-766, looked up)", "note": "[APPWT peptide N759Q]", "values": [
      {"measurement": "Ki", "setting": "[6]", "value": "≥ 500", "unit": "µM"}
    ]}
  ]
}
